The RNAGym collection of RNA variant scans (doi:10.1038/nmeth.2970)

B1: NELF-E aptamer (parent)
chain: CCCAACGACUGCCGAGCGAGAUUACGCUUGAGCGCCCCACUGAGGAUGCCCACGGGCGAUUGGGGCACGG

Variants of: B1
Test: HiTS-RAP
Settings: with NELF-E (Drosophila)
In short: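 Aptamer DNA templates carrying a T7 promoter and ter site were sequenced on an Illumina GAIIx flowcell, then transcribed in situ by T7 RNA polymerase and halted by GST-Tus (30 minutes, 37°C). Clusters were imaged after 30-minute room-temperature equilibration with NELF-E-mOrange at 0.064 to 1000 nM in HEPES binding buffer, and only the first binding curve was used. Intensities were normalised to sequencing intensity and averaged per sequence. Kd came from weighted Hill fits, keeping fits with variance below 1,000,000.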

**Q.** For CCCAACGACUGCCGAGCGAGAUGACGCUUGAGAGCCCCACUGAGGAUGCCCACGGGCGAUUGGGGCACGG [U23G C33A], which Kd is on record?
**A.** The Kd was 5.51 nM.

**Q.** CCCAACGACUGCCGAGCGAGAUUGCGCUUGAGCGCCCCACUGAGGAUGCCCACGGGCGAUUGGGACACGG [A24G G65A] was tested. Which Kd did it give?
**A.** The Kd was 5.2 nM.

**Q.** How did the Kd turn out when CCCAACGACUGCCGAGGGAGAUUACGCUUGAGCGCCCCACUGAGGAUGCCCACGGGCGAUUGGGGCACGG [C17G] was run?
**A.** Its Kd is 5.02 nM.

**Q.** Which Kd does the source give for CCCAACGACUGCCGAGCGAGAUUACGCUGGAACGCCCCACUGAGGAUGCCCACGGGCGAUUGGGGCACGG [U29G G32A] here?
**A.** Its Kd is 5.37 nM.

**Q.** Which Kd does the source give for CCCAACGAUUGCGGAGCGAGAUUACGCUUGAGCGCCCCACUGAGGAUGCCCACGGGCGAUUGGGGCACGG [C9U C13G] here?
**A.** Its Kd is 5.59 nM.

**Q.** For CCCAACGACUGCCGUGCGAGAUUGCGCUUGAGCGCCCCACUGAGGAUGCCCACGGGCGAUUGGGGCACGG [A15U A24G], which Kd is on record?
**A.** Its Kd is 6.86 nM.

**Q.** With CCCAACGACUGCCGAGCGAUAUUACGCUUGAGCGCCCCACUGAGGAUGCCCACGGGCGAUUGGAGCACGG [G20U G64A] as the variant, how does the Kd read?
**A.** The Kd was 9.36 nM.

**Q.** Which Kd does the source give for CCCAACGACUGCCGAGCAAGAGUACGCUUGAGCGCCCCACUGAGGAUGCCCACGGGCGAUUGGGGCACGG [G18A U22G] here?
**A.** Its Kd is 6 nM.

**Q.** For CCCAACGACUGCCGAGCGAGAUGACGCUUGAGCGCCCCACUGAGGAGGCCCACGGGCGAUUGGGGCACGG [U23G U47G], which Kd is on record?
**A.** The Kd was 6.6 nM.

**Q.** For CCCAACGUCUGCCGAGCGAGAUUACGCUUGAGCGCCCCACUGAGGAUGCCCACGGGCGAUUGGGGCUCGG [A8U A67U], which Kd is on record?
**A.** The Kd was 7.42 nM.

**Q.** Which Kd does the source give for CCCAUGGACUGCCGAGCGAGAUUACGCUUGAGCGCCCCACUGAGGAUGCCCACGGGCGAUUGGGGCACGG [A5U C6G] here?
**A.** The Kd was 5.7 nM.

**Q.** For CCCAACGACGGCCGAGCGAGAUUACGCUUGAGUGCCCCACUGAGGAUGCCCACGGGCGAUUGGGGCACGG [U10G C33U], which Kd is on record?
**A.** Its Kd is 5.07 nM.

**Q.** How did the Kd turn out when CCCAACGACUGCCGAGCGAGAUUACGCUUGAGCGCCCCACUGAGGAUGCCCACGAGCGAUUGGGGCUCGG [G55A A67U] was run?
**A.** The Kd was 11.2 nM.

**Q.** How did the Kd turn out when CCCAACGACUGCCGAGCGAGAUUACGCUUGAGCGUCCCACUGAGGAUGCCCACGGGCGAUUGGGGCACGG [C35U] was run?
**A.** Its Kd is 13 nM.

**Q.** CCCAACGACUGCCGAGCGAGAUUACGCUUGAGCGCCCCACUGAGGAUGCCGACGGGCGAUUGGGGCACGG [C51G] was tested. Which Kd did it give?
**A.** The Kd was 4.48 nM.

**Q.** Which Kd does the source give for CCCAACGACUGCCGAGCGGGAUUACGCUUGAGCGCCCCACUGAGGAUGCCCACGGGCGAUUGGGGUACGG [A19G C66U] here?
**A.** The Kd was 5.18 nM.

**Q.** For CCCAACGACUGCCGAGCGAGAUUACGCUGGAGCGCCCCCCUGAGGAUGCCCACGGGCGAUUGGGGCACGG [U29G A39C], which Kd is on record?
**A.** Its Kd is 24.7 nM.

**Q.** Which Kd does the source give for CCCAACGACUGCCGAGCGAGGUUACGCUUGAGCGCCCCACUGAGGAUGCCCACGGGCGAUUGGAGCACGG [A21G G64A] here?
**A.** Its Kd is 9.49 nM.

**Q.** CCCAACUACUGCCGAGCGAAAUUACGCUUGAGCGCCCCACUGAGGAUGCCCACGGGCGAUUGGGGCACGG [G7U G20A] was tested. Which Kd did it give?
**A.** The Kd was 7.33 nM.

**Q.** Which Kd does the source give for CCCAACGAGUGCCGAGCGAGAUUACGCUUGAGCGCCCCACUUAGGAUGCCCACGGGCGAUUGGGGCACGG [C9G G42U] here?
**A.** Its Kd is 7.6 nM.

**Q.** With CCCAGCGAUUGCCGAGCGAGAUUACGCUUGAGCGCCCCACUGAGGAUGCCCACGGGCGAUUGGGGCACGG [A5G C9U] as the variant, how does the Kd read?
**A.** Its Kd is 6.36 nM.

**Q.** With CCCAACGACUGCCGAGCGAGAUUGCGCUUGAGCGCCCCACUGAGGAUGCCCACGGGUGAUUGGGGCACGG [A24G C57U] as the variant, how does the Kd read?
**A.** Its Kd is 6.3 nM.

**Q.** For CCCAACGACUGCCGAGCGAGAUUACGCUCGAGCGCCCCACUGAGGAUGCCCACGGGCGAUAGGGGCACGG [U29C U61A], which Kd is on record?
**A.** The Kd was 38 nM.

**Q.** With CCCAACUACUGCCGAGCGAGAUUACGCGUGAGCGCCCCACUGAGGAUGCCCACGGGCGAUUGGGGCACGG [G7U U28G] as the variant, how does the Kd read?
**A.** The Kd was 8.81 nM.

**Q.** For CCCAACUACUGCCGAGCGAGAUUACGCCUGAGCGCCCCACUGAGGAUGCCCACGGGCGAUUGGGGCACGG [G7U U28C], which Kd is on record?
**A.** The Kd was 9.32 nM.

**Q.** How did the Kd turn out when CCCAACGACUGCCGAGGGAGAUUACGCGUGAGCGCCCCACUGAGGAUGCCCACGGGCGAUUGGGGCACGG [C17G U28G] was run?
**A.** Its Kd is 6.4 nM.

**Q.** With CCCGACUACUGCCGAGCGAGAUUACGCUUGAGCGCCCCACUGAGGAUGCCCACGGGCGAUUGGGGCACGG [A4G G7U] as the variant, how does the Kd read?
**A.** Its Kd is 6.07 nM.

**Q.** How did the Kd turn out when CCCAACUACUGCCGAGCGAGAUUACGCUUGAGCGCCCCACUGAGGAUGCCCACGGGCGAUAGGGGCACGG [G7U U61A] was run?
**A.** The Kd was 39.5 nM.

**Q.** For CCCAACGACUGCCGAGCGAGAUUACGCUGGAGCGCCCCACUGAGGAUGCCCACGGGCGAUUAGGGCACGG [U29G G62A], which Kd is on record?
**A.** Its Kd is 18.7 nM.

**Q.** For CCCGAGGACUGCCGAGCGAGAUUACGCUUGAGCGCCCCACUGAGGAUGCCCACGGGCGAUUGGGGCACGG [A4G C6G], which Kd is on record?
**A.** Its Kd is 5.28 nM.

**Q.** Which Kd does the source give for CCCAACGACUGCCGAGCGAGAUUACGCUUGAGCGCCCUACUGAGGAUGCCCACGGGCGAUUGGGGCACGG [C38U] here?
**A.** The Kd was 7.54 nM.

**Q.** CCCAACGACUGCCGAUCGAGAUUACGCUUGAGCGCCUCACUGAGGAUGCCCACGGGCGAUUGGGGCACGG [G16U C37U] was tested. Which Kd did it give?
**A.** Its Kd is 21.9 nM.

**Q.** CCCAACGACUGCCGAGCGAGAUUACGCUGGAGCGCCCCACUAAGGAUGCCCACGGGCGAUUGGGGCACGG [U29G G42A] was tested. Which Kd did it give?
**A.** Its Kd is 24.6 nM.

**Q.** Which Kd does the source give for CCCAACGACUGCCGAGCGAGAUUGCGCUUGAGCGCCCCACUGAGGAUGCUCACGGGCGAUUGGGGCACGG [A24G C50U] here?
**A.** The Kd was 9.69 nM.

**Q.** How did the Kd turn out when CCCAACGGCUGCCGAGCGAGAUUACGCUUGAGCGCCCCACUGAGGAUGCCCACGGGCGAUCGGGGCACGG [A8G U61C] was run?
**A.** Its Kd is 70.8 nM.

**Q.** CCCAACGACGGCCGAGCGAGAUUAAGCUUGAGCGCCCCACUGAGGAUGCCCACGGGCGAUUGGGGCACGG [U10G C25A] was tested. Which Kd did it give?
**A.** The Kd was 4.07 nM.

**Q.** How did the Kd turn out when CCCAACGACGGCCGAGCGAGAUUACCCUUGAGCGCCCCACUGAGGAUGCCCACGGGCGAUUGGGGCACGG [U10G G26C] was run?
**A.** The Kd was 17.4 nM.

**Q.** With CCCAACGACAGCCAAGCGAGAUUACGCUUGAGCGCCCCACUGAGGAUGCCCACGGGCGAUUGGGGCACGG [U10A G14A] as the variant, how does the Kd read?
**A.** Its Kd is 7.05 nM.
